Many of the other results were omitted from the sample, so hits are more common in it than they were.
ALR inh: human ALR oxidase inhibition via reduced H2O2. AID 485317. inhibition, % (no concentration beside the values). purified ALR, DTT oxidation, H2O2 HRP-luminol luminescence. actives 3.8% (n = 290,000);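 active = mean replicate inhibition above about 79%, with every replicate also reaching it, limit read from the data; inconclusive = only one of the two criteria met; inactive = mean below limit and not every replicate reaching it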
Target sequence (P55789 whole entry, looked up): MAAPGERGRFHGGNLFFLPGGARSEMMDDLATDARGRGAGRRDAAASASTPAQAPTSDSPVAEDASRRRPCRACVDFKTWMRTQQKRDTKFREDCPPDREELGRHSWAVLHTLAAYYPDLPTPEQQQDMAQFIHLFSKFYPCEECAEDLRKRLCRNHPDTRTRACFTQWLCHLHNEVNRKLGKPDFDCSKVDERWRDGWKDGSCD
T cell HTS: modulates CD8 T cell binding to vesicles; 2C CD8+ T cell-vesicle binding, flow cytometry; active compounds read low; AID 2052; response (vesicle binding), % at 7 µM; actives 0.068% (n = 330,000);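 active = response, share of CD8 T cells binding vesicles, and their 90th percentile fluorescence all below set limits, cut at about 80% in these data, passing the limit was not always enough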;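 note: values below 100% mean blocked vesicle binding to the CD8+ T cells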
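incubation = binding step 1.5 h, 37 °C, antibody labelling 20 min, ice | test system = 2C mouse CD8+ T cells | read-out basis = percent CD8+ FL2 mean versus row control | controls = Peptide-free naked vesicles (low) and QL9 vesicles with 0.7% DMSO vehicle (high) | detection = flow cytometry of vesicle-bound cells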
Glyco luc inh: blocks N-linked glycosylation in D54 reporter cells | D54 ERlucT glycosylation luciferase reporter, 24 h; percent of 100 nM tunicamycin response | reporter increase, % at 12.5 µM | actives 0.23% (n = 360,000);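 active = mean luciferase reporter signal, scaled so untreated is 0 and the glycosylation-blocking control 100, at or above a set limit in every replicate; inconclusive = mean reaches the limit but not every replicate does; inactive = mean below the limit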;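 note: luciferase carries N-glycosylation sites so blocking glycosylation raises the light; 0% = median of neutral control wells and 100% = median of 100 nM tunicamycin wells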
* hit, by the source's call; ? = inconclusive; . = not tested or not shown.

SMILES	ALR inh	T cell HTS	Glyco luc inh
Cc1cc(N2CCOCC2)n2nc(C)c(-c3ccccc3Cl)c2n1	0	139	3
COc1cc(/C=N/Nc2nc3c(c(=O)n(C)c(=O)n3C)n2Cc2ccccc2)ccc1OC(=O)c1ccco1	-8	204	?
Cc1cc(C)nc(SCc2cc(=O)c(OC(=O)c3cc([N+](=O)[O-])ccc3Cl)co2)n1	94*	879	0
CCc1c(O)nc(SCC(=O)Nc2ccccc2)n(-c2ccccc2)c1=O	99*	291	3
COc1cccc(C(=O)NC2CC3CCCC(C2)N3S(=O)(=O)c2ccccc2)c1 (stereo not drawn)	12	126	-5
CCNC(=O)c1ccc2c(c1)C1C3CCC(C3)C1C(c1ccccc1)N2 (stereo not drawn)	2	337	-5
CC(C)c1ccc(C(=O)CSc2n[nH]c(-c3ccncc3)n2)cc1	0	413	4
CCOC(=O)c1sc(=S)n(C)c1C	-8	162	1
Cc1ccc(S(=O)(=O)NNc2ccccc2)c(C)c1	100*	296	2
COc1cccc(-n2ccnc2SCC(=O)Nc2cc(C)on2)c1	83*	136	-1
COc1ccc(C(=O)N2N=C(c3cccc(NS(C)(=O)=O)c3)CC2c2cccs2)cc1 (stereo not drawn)	-3	428	2
COc1ccc(CNc2ccc(C(=O)O)cc2)cc1	-1	261	1
Cc1[nH]c2ccccc2c1SCCNC(=O)c1ccc(Br)o1	78*	765	-3
N#Cc1cnn2cc(-c3ncc(C(F)(F)F)cc3Cl)cnc12	85*	783	0
O=C(O)CCCC(=O)N1N=C(c2c(-c3ccccc3)c3cc(Cl)ccc3[nH]c2=O)CC1c1cccs1 (stereo not drawn)	87*	175	-3
Cc1ccc(C(=O)N2CCCC(Nc3ccc(F)cc3)C2)cc1C (stereo not drawn)	99*	474	2
COc1ccc(CC(=O)Nc2nc3ccc(F)cc3s2)cc1S(=O)(=O)N1CCOCC1	99*	292	1
CC1(C(=O)NS(=O)(=O)c2ccc3ccccc3c2)CCN1C(=O)CC1CCCCC1 (stereo not drawn)	.	.	2
CCN(CC)S(=O)(=O)c1ccc2c(c1)nc(CCC(=O)OCC(=O)Nc1cc(Cl)cc(Cl)c1)n2C	-1	350	2
Cc1ccc(Cl)cc1NC(=O)COC(=O)CSc1ccccc1	3	188	3
CCOc1ccc(NC(=O)N(CCN2CCOCC2)Cc2ccc3c(c2)CCCN3CC)cc1	100*	263	-1
Cc1ccc(C(=O)NCC(=O)OCc2nnc(-c3ccc([N+](=O)[O-])cc3)o2)s1	.	245	2
FC(F)(F)c1cnc(NNC(=S)Nc2ccc(Cl)cc2)c(Cl)c1	98*	255	1
Cc1[nH]nc(-c2ccc(O)cc2O)c1-c1nc2ccccc2s1	87*	358	3
CC(=O)c1ccc(NC(=S)Nc2ccc3[nH]c(=O)[nH]c3c2)cc1	-13	420	0
SMILES	ALR inh	T cell HTS	Glyco luc inh
N=C(N)SCCc1cccc(CCSC(=N)N)c1	98*	536	-1
COC(=O)c1ccccc1NC(=O)CSc1nc2cccnc2n1C	-14	275	-2
Cc1ccn2c(Nc3ccc4c(c3)OCO4)c(-c3ccc(O)cc3)nc2c1	85*	431	2
CCc1ccc(CN2CCCC(C(=O)Nc3ccc(-c4cscn4)cc3)C2)o1 (stereo not drawn)	-3	157	-4
COc1ccc(Nc2nc(N3CCN(S(=O)(=O)N(C)C)CC3)nc3ccccc23)cc1	9	240	-2
COc1ccc(Nc2nc(-c3sc(C)nc3C)cs2)cc1	17	188	19
CCOc1cc(/C=N/O)ccc1OS(=O)(=O)c1ccc(C)cc1	36	235	-6
CCCCc1nc2cc(C(=O)NCc3cc(C)n(C)n3)ccc2o1	7	301	-1
Cc1nn(-c2ccccc2)cc1/C=N/NC(N)=S	97*	474	2
COc1cc(NS(=O)(=O)c2ccc(N/C=C(\C=O)c3nc4ccccc4o3)cc2)nc(OC)n1	2	215	2
Nc1ccccc1OCCOc1ccccc1N	8	328	3
CN(C)c1ccc(NC(=O)COC(=O)CNC(=O)c2cccs2)cc1	96*	360	0
O=C(CNCCC1=CCCCC1)Nc1ccc(N2CCCCCC2)cc1	25	471	-1
CC(OC(=O)[C@@H](NC(=O)OCc1ccccc1)C(C)C)C(=O)Nc1ccc(N2CCOCC2)cc1 (stereo partly drawn)	.	.	-1
COc1ccccc1NC(=O)Nc1ccnn1C1CCN(C(=O)c2cscn2)CC1	-19	190	1
CCCCCn1c(SCC2CCCO2)nc2cc(C(=O)N3CCC(C(N)=O)CC3)ccc2c1=O (stereo not drawn)	.	303	0
C=CCn1c(=O)c2ccccc2n2c(SC(C)C(=O)Nc3nc(-c4ccccc4)cs3)nnc12 (stereo not drawn)	13	353	0
CC(C)CNC(=O)c1cc(-c2ccco2)on1	25	339	5
CSc1nc(Cl)cc(Nc2ccc(O)cc2)n1	99*	218	7
CC(C)c1ccc(NC2CCCN(C(=O)c3ccsc3)C2)cc1 (stereo not drawn)	98*	289	-1
CCOc1ccc(N(CC(=O)N2CCOCC2)S(=O)(=O)c2ccc(F)cc2)cc1	5	497	2
COc1cccc(CN2CCC(n3nccc3NC(=O)CCOc3ccccc3)CC2)c1O	94*	215	-2
CCC(=O)Nc1ccc(C(=O)Nc2cccc(C)n2)cc1	0	180	1
CCCn1c(SCC(=O)N2CCc3ccccc3C2)nc(O)cc1=O	72	334	3
CCCn1nc([N+](=O)[O-])c(C(C#N)c2nc3ccccc3s2)c(Cl)c1=O (stereo not drawn)	97*	336	-4
SMILES	ALR inh	T cell HTS	Glyco luc inh
Cc1ccc2c(c1)S(=O)(=O)N(C)C(c1ccccc1)=C2	.	.	-1
Cc1ccc(S(=O)(=O)N2CCCCC2)cc1NC(=O)COC(=O)c1ccccc1F	0	270	0
C(=N\Nc1nc2ccccc2[nH]1)/c1cccs1	99*	503	2
CC(=O)Nc1ncc(N=Nc2cccc(C(F)(F)F)c2)s1	2	796	2
CSc1ccccc1NC(=O)c1cc(S(=O)(=O)N(C)C)ccc1N1CCCC1	-6	356	0
C[C@@H]1CN([C@@H](C)CO)C(=O)CCCn2nncc2CO[C@@H]1CN(C)C(=O)c1ccccc1	.	.	-1
COc1ccc(-c2nc(CN3CCN(Cc4ccccc4)CC3)c(C)o2)cc1	-4	260	-2
Cc1ccc(NCc2nc3ccccc3n2C)cc1C	98*	228	-4
CC(C)Oc1ccc(CN2CCC2(C)C(=O)Nc2ccc(Cl)c(Cl)c2)cc1 (stereo not drawn)	.	.	-2
Cc1ccc(C(C)C)c(O)c1C(=O)O	.	.	1
COC(=O)CSC1=C(C#N)C(c2ccc(C)o2)CC(=O)N1 (stereo not drawn)	1	139	15
Cc1cccc(C(C#N)c2ccc(Cl)nn2)c1 (stereo not drawn)	25	174	0
CCC(=NNS(=O)(=O)c1ccc(C)cc1)c1ccccc1	.	.	0

High-throughput results deposited in PubChem BioAssay by several laboratories.
